# Reference: ChEMBL document CHEMBL2034931, “Discovery of Novel Small Molecule Mer Kinase Inhibitors for the Treatment of Pediatric Acute Lymphoblastic Leukemia” (ACS Med Chem Lett, 2012)
# Key:
# [1] = biological target: Receptor-type tyrosine-protein kinase FLT3 (Homo sapiens) (UniProt P36888); test: Inhibition of FLT3 at 10 times IC50 concentration after 90 mins in presence of ATP
# Outline: (§1)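 Single-concentration screen across a kinase panel spanning the main kinase families, the TAM family and the related MET family. Each sample was run in duplicate, and the read-out was percent inhibition of kinase activity.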
# [2] = biological target: MAP kinase-activated protein kinase 2 (Homo sapiens) (UniProt P49137); test: Inhibition of MAPKAPK2 at 10 times IC50 concentration after 90 mins in presence of ATP; outline: as §1
# MAP kinase-activated protein kinase 2 (Homo sapiens), sequence (P49137 whole entry, looked up): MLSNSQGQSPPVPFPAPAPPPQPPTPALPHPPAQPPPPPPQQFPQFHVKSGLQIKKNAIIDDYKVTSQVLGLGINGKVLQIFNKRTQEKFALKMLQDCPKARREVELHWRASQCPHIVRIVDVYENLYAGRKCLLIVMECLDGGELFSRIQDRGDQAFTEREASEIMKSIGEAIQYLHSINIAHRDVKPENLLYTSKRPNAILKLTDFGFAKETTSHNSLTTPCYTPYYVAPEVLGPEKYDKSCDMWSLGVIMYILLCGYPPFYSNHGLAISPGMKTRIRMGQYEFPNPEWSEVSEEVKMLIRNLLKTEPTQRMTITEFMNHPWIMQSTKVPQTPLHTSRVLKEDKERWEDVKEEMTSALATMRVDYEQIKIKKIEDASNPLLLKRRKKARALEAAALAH
# [3] = biological target: Proto-oncogene tyrosine-protein kinase receptor Ret (Homo sapiens) (UniProt P07949); test: Inhibition of Ret at 10 times IC50 concentration after 90 mins in presence of ATP; outline: as §1
# Proto-oncogene tyrosine-protein kinase receptor Ret (Homo sapiens), sequence (P07949 whole entry): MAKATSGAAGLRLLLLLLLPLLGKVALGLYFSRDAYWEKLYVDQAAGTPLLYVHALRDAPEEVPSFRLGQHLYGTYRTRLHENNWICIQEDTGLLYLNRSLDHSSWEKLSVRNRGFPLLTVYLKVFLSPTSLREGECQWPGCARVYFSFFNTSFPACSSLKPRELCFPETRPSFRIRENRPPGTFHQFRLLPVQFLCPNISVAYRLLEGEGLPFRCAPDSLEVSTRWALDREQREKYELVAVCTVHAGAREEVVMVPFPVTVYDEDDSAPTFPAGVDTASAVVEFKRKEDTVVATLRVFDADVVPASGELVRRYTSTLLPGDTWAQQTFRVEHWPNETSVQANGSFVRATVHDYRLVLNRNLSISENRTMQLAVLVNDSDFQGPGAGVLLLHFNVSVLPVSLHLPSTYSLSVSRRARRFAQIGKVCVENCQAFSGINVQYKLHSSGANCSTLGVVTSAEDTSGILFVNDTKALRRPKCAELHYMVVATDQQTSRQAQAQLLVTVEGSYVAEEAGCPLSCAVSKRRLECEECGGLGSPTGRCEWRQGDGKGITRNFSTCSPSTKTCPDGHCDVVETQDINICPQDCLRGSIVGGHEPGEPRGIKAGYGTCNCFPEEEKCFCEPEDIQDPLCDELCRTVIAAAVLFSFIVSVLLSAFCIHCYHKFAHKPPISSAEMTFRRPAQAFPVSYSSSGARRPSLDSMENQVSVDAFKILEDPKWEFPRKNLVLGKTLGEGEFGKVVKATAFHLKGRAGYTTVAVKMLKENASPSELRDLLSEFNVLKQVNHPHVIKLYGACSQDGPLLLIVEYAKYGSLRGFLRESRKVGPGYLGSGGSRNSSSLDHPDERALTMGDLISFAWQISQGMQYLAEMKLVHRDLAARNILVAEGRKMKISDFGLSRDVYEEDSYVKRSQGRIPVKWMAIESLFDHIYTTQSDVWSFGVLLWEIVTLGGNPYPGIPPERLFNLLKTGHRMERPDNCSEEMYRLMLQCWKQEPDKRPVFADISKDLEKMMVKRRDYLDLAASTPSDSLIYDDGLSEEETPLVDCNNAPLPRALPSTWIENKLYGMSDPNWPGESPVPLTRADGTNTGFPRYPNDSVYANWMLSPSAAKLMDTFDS
# [4] = test system: Proto-oncogene tyrosine-protein kinase receptor Ret (Homo sapiens), P07949 [Y791F]; test: Inhibition of Ret Y791F mutant at 10 times IC50 concentration after 90 mins in presence of ATP; outline: as §1
# Proto-oncogene tyrosine-protein kinase receptor Ret (Homo sapiens), P07949 [Y791F], sequence (P07949 whole entry Y791F): as the sequence (P07949 whole entry) above, with Y791F counted along it
# [5] = biological target: T1, Tyrosine-protein kinase receptor UFO (Homo sapiens, UniProt P30530); test: Inhibition of Axl using KKKKEEIYFFF-CONH2 as substrate after 180 mins by microfluid capillary electrophoresis assay
# T1 sequence (P30530 whole entry): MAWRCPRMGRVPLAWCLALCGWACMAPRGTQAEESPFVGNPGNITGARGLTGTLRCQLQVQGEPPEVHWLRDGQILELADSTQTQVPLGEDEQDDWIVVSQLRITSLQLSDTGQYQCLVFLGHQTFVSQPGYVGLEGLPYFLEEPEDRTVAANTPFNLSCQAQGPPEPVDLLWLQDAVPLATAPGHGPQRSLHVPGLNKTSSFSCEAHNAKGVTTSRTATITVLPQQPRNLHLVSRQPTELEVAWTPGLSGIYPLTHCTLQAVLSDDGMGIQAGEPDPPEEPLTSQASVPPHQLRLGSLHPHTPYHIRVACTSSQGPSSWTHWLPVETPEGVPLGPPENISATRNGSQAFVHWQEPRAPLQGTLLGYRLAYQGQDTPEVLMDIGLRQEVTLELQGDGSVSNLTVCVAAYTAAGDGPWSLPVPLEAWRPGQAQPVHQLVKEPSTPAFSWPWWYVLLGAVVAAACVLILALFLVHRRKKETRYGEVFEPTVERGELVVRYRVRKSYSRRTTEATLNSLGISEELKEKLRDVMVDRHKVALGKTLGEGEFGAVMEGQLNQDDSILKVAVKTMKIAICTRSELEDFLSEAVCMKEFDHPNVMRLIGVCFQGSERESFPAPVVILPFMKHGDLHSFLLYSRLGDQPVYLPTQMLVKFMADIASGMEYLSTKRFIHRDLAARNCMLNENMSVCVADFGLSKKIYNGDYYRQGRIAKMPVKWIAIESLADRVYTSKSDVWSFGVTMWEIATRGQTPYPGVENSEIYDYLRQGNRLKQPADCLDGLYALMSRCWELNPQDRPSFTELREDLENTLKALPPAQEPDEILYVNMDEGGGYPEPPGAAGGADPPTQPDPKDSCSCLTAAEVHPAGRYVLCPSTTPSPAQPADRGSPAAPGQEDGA
# [6] = biological target: T2, Tyrosine-protein kinase receptor TYRO3 (Homo sapiens, UniProt Q06418); test: Inhibition of Tyro3 using EFPIYDFLPAKKK-CONH2 as substrate after 180 mins by microfluid capillary electrophoresis assay
# T2 sequence (Q06418 whole entry): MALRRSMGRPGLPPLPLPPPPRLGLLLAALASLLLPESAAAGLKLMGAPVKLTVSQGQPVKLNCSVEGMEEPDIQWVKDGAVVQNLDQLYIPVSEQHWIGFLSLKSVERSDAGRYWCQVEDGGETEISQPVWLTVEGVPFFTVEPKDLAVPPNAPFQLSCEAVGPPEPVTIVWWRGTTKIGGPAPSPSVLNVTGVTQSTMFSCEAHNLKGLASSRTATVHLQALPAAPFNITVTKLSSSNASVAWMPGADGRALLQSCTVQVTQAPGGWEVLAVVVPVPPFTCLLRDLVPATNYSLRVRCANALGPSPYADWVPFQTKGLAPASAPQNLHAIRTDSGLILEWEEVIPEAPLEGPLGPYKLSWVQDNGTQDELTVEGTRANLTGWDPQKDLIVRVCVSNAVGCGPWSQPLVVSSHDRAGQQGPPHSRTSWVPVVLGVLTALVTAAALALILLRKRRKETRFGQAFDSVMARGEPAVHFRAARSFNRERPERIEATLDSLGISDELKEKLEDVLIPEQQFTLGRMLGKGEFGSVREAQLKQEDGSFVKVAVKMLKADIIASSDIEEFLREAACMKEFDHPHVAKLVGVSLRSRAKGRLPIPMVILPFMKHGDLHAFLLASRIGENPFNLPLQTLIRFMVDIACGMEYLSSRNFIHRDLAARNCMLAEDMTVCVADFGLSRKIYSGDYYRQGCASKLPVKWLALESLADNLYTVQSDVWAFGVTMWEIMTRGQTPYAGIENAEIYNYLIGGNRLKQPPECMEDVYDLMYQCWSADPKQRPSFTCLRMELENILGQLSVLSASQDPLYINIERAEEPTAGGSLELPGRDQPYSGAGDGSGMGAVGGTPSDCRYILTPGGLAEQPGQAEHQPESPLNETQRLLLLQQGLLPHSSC
# [7] = biological target: T3, Tyrosine-protein kinase Mer (Homo sapiens, UniProt Q12866); test: Inhibition of Mer expressed in Escherichia coli BL21 (DE3) cells using EFPIYDFLPAKKK-CONH2 as substrate after 180 mins by microfluid capillary electrophoresis assay
# T3 sequence (Q12866 whole entry): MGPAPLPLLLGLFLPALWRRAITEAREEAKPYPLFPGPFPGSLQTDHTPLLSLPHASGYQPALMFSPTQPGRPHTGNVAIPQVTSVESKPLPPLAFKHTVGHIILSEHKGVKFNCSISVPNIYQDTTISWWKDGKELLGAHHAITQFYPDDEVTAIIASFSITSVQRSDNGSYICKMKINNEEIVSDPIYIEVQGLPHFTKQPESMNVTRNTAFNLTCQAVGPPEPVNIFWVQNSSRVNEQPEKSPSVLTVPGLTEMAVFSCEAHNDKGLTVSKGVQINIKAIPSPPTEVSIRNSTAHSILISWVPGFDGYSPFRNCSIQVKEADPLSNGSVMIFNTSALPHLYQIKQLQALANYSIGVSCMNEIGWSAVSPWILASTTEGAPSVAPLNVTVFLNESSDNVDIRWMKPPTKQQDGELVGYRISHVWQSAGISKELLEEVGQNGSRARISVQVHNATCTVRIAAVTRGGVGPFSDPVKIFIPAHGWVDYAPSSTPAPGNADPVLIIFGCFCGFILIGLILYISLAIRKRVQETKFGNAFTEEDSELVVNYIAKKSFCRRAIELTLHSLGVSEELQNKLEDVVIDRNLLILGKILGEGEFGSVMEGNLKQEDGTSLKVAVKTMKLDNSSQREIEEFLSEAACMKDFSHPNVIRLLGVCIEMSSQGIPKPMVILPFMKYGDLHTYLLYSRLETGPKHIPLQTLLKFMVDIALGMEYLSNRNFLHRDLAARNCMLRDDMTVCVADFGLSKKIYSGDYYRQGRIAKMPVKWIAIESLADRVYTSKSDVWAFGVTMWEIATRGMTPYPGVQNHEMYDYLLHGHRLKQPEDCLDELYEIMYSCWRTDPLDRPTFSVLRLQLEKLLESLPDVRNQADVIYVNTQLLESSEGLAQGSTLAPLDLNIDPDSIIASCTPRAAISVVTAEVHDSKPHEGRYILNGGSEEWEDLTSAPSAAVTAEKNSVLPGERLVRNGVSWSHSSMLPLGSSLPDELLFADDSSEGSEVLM
# Mus musculus [8] = test: Volume of distribution at steady state in Swiss mouse at 3 mg/kg, iv; format: ADME, organism-based; parameters: dose 3 mg/kg, route intravenous; details: in vivo
# Mus musculus [9] = test: Oral bioavailability in Swiss mouse at 3 mg/kg; format: ADME, organism-based; details: in vivo
# Receptor-type tyrosine-protein kinase FLT3 (Homo sapiens), sequence (P36888 whole entry): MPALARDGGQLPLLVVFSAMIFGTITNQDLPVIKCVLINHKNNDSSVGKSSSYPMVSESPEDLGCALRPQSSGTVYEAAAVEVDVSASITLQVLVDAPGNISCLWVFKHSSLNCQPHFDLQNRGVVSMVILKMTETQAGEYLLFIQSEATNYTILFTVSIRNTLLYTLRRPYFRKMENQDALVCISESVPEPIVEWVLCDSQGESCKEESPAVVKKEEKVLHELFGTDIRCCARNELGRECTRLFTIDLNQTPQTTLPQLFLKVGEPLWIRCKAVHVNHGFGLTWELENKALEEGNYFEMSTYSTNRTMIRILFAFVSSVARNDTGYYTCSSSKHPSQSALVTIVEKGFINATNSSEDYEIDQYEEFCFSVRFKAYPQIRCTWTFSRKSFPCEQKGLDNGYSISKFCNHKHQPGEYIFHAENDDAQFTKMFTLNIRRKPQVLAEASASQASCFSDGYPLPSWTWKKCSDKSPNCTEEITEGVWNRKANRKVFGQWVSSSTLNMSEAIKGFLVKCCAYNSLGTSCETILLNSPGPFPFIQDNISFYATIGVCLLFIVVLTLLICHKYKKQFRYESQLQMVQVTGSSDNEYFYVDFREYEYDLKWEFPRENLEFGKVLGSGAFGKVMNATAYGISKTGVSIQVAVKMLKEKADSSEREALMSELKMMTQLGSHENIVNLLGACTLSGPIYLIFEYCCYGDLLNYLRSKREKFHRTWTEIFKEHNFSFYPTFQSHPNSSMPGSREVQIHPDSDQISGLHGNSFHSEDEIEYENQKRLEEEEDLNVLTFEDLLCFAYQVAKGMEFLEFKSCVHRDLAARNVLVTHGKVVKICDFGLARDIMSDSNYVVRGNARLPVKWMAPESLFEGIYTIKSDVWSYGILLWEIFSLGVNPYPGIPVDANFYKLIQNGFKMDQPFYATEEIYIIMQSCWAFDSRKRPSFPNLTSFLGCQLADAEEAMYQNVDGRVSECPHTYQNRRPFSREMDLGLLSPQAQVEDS
SMILES,inhibition [1] [%],inhibition [2] [%],inhibition [3] [%],inhibition [4] [%],IC50 [5] [µM],IC50 [6] [µM],also measured
N[C@H]1CC[C@H](Cn2nc(-c3ccc(N4CCNCC4)cc3)c3cnc(NCCCc4ccccc4)nc32)CC1,82,94,79,67,,,
CNc1ncc2c(C(C)C)nn(C[C@@H]3CCCN3)c2n1,,,,,> 30,> 30,
CC(C)n1cnc2c(Nc3cccc(Cl)c3)nc(NCCO)nc21,,,,,,,IC50 [7]: 11 µM
CCCCNc1ncc2c(-c3ccc(F)cc3)nn(C[C@H]3CC[C@H](N)CC3)c2n1 [PYRAZOLOPYRIMIDINE],82,92,59,56,,,Vdss (Mus musculus [8]): 5.83 L/kg; F (Mus musculus [9]): 57%
CNc1ncc2c(C(C)C)nn(CC3CCNCC3)c2n1,,,,,> 30,> 30,
